# From PubChem BioAssay
# MPTP block – mitochondrial permeability transition pore inhibitors, primary screen, biochemical, isolated mouse mitochondria, absorbance | inhibition, % at 10 µM | 360,000 tested, 1.4% active | AID 602449, 2012 | Ca2+ swelling absorbance, 30 min;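 active means inhibition of 50% or more, scaled per plate between neutral and stimulator controls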
# Redox H2O2 prof – compounds producing H2O2 with reducing agent – biochemical, NIH compound library profiling, artefact control for MLSCN library redox annotation, primary screen; DTT-dependent redox cycling H2O2, phenol red/HRP absorbance; 100% = 100 µM peroxide control, 0% = buffer; activation, % at 10 µM; 200,000 tested, 0.03% active;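 active means activation of at least 50% relative to the plate's high and low controls in the primary single-dose screen; inactive means activation below 50%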;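 further: compound incubated with DTT at 0.8 mM final as the reducing agent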
# T cruzi inh – inhibitors of intracellular T. cruzi growth, primary screen, luminescence, NIH3T3 host cells; T. cruzi beta-gal in NIH3T3, 90 h; inhibition, % (test concentration not listed); 300,000 tested, 1.4% active;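 active means mean inhibition across valid replicates above about 55%, limit read from the data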;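 further: signal also drops with host cell toxicity which is not excluded here; higher percent means less beta-gal luminescence so fewer parasites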
#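 Test system: β-gal T. cruzi (Tulahuen C4) inside NIH/3T3 cells / Quantity: 5,000 cells/well / Measured by: luminescence from GalScreen with 0.05% NP40, read after 60 min / Medium: DMEM plus 2% FBS / Measure: parasite load inhibition, % / Reagent: Tulahuen C4 trypomastigotes, 5000/well / Schedule: co-culture of at least 90 h after 3 h attachment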
# Lipid droplet – inhibitors of hepatocyte lipid droplet formation, primary screen, imaging, high-throughput imaging, BODIPY stain | AML12 mouse hepatocytes, oleate lipid droplets | 240,000 tested, 0.4% active | inhibition, % at 6.5 µM;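 active means lipid droplet intensity inhibited by at least 50%, with more than 500 cells counted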
#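 Material – mouse AML12 hepatocyte cell line, fixed after treatment · Compound dosing – one dose, 6.5 µM compound · Times – compound with oleate, overnight · Measured by – Image-based BODIPY and DAPI two-channel analysis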
# Lmaj promast – Leishmania major promastigote growth inhibition, primary screen; inhibition, % at 10 µM; Leishmania major promastigotes, resazurin fluorescence viability; 200,000 tested, 9% active; in the data active means inhibition above about 50%;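 further: promastigotes grown with compound for 44 hours at 28 °C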
# Numbers stand for hits; i = inactive; ? = inconclusive; nt = no result shown. Shown is part of a subset that was picked to be rich in hits.
SMILES,MPTP block,Redox H2O2 prof,T cruzi inh,Lipid droplet,Lmaj promast
O=c1c2c3c(sc2n2cnnc2n1Cc1ccccc1)CN(Cc1ccccc1)CC3,i,i,i,i,100
O=C(NCCCNC(=O)c1ccc(-c2cccc(Cl)c2)o1)c1cnccn1,i,nt,i,i,nt
Cc1ccc(C(C)C)cc1OCC(=O)Nc1ccc(N2CCCCC2)cc1,i,nt,63,nt,nt
COc1cc(F)c(S(=O)(=O)N2CCOc3ccccc32)cc1OC,i,nt,i,nt,nt
CSCCC(NC(=O)c1ccco1)C(=O)NC1CCCCCC1 (stereo unspecified),i,nt,i,nt,nt
Cc1ccc(C)c(C(=O)Nc2nc3ccccc3[nH]2)c1,i,nt,i,i,nt
CCN(CC)CCN(C(=O)CCOc1ccccc1)c1nc2c(F)cc(F)cc2s1,i,i,56,i,i
Oc1c(Cl)cc(Cl)c2cccnc12,i,i,i,i,96
CC(=O)N1CCN(C(=O)CN2C(=O)NC(C)(c3ccc4ccccc4c3)C2=O)CC1 (stereo unspecified),i,nt,nt,nt,nt
CC1CCCC(NCC(O)COC(c2ccc(F)cc2)c2ccc(F)cc2)C1C (stereo unspecified),i,i,i,i,100
CCCCCn1c(=O)c(-c2nc3ccccc3[nH]2)c(O)c2ccccc21,i,i,i,i,56
Cc1ccc2[nH]c(=O)c(C(c3nnnn3Cc3ccccc3)N3CCc4ccccc43)cc2c1 (stereo unspecified),i,i,i,nt,74
CC1=C(C(=O)OCc2ccccc2)C(c2ccsc2)C(C#N)=C(N)O1 (stereo unspecified),i,i,i,i,i
COc1cc2c(cc1NC(=O)COC(=O)[C@@H](NS(=O)(=O)c1cccc(Cl)c1)C(C)C)oc1ccccc12,i,i,i,i,62
Cc1ccc(S(=O)(=O)Nc2cccc(C(=O)NC3CCN(Cc4ccccc4)CC3)c2)cc1F,i,nt,56,nt,nt
CC(C)(C)C1c2[nH]c3ccccc3c2CCN1Cc1cccc(OCCO)c1 (stereo unspecified),i,i,i,i,i
CCc1ccc(NC2=CC(=O)CC(C)(C)C2)cc1,i,nt,i,i,nt
CCCCCC(=O)NC(NC(=S)N1CCOCC1)C(Cl)(Cl)Cl (stereo unspecified),i,i,i,i,i
COc1cc(/C=N/NC(=O)C2COc3ccccc3O2)ccc1O (stereo unspecified),i,nt,i,nt,nt
COCc1cc(C)nc(N/N=C/c2ccc(Cl)c(Cl)c2)c1C#N,i,i,i,i,85
CCC(C)[C@H](NC(=O)N1CC(=O)Nc2ccccc21)C(=O)Nc1nccs1 (stereo partly specified),i,nt,i,i,nt
COC(=O)[C@@]1(Cc2ccc(OC)cc2)[C@H]2c3cc(C(=O)N(C)C)n(CCSCCO)c3C[C@H]2CN1C(=O)c1ccccc1,i,i,nt,i,65
COCCNC(=O)C(c1ccc(C)cc1)N(C(=O)CCC(=O)Nc1ccccn1)c1ccccc1C (stereo unspecified),i,nt,i,i,nt
CCOC(=O)/C(C#N)=C/c1ccc(OCC(=O)Nc2ccc(C)c(C)c2)c(OC)c1,i,i,i,i,52
O=[N+]([O-])c1ccc(Sc2nnnn2-c2ccccc2)c(Cl)c1,i,i,i,i,90
SMILES,MPTP block,Redox H2O2 prof,T cruzi inh,Lipid droplet,Lmaj promast
Cc1ccc(Cl)cc1Nc1nc(-c2sc(NC(=O)C(C)(C)C)nc2C)cs1,i,i,i,nt,97
O=C(O)CCc1nc2ccccc2c(=O)[nH]1,i,nt,i,i,nt
O=C1CCCN1CCCN=c1c([N+](=O)[O-])nn(-c2ccc(Cl)cc2)n1O,i,i,68,i,73
O=C(Cc1ccccc1[N+](=O)[O-])NCC(O)c1ccc2c(c1)OCO2 (stereo unspecified),i,nt,nt,nt,nt
C/C(Cn1cnc([N+](=O)[O-])n1)=N/NC(=O)COc1c(Cl)cc(Cl)cc1Cl,i,i,62,i,i
Cc1cccc2cc(CN(Cc3cccs3)Cc3nnnn3Cc3ccccc3)c(=O)[nH]c12,i,i,63,nt,i
Cc1cccc(-n2c(SCc3cc(=O)n4c(C)cccc4n3)nc3[nH]ncc3c2=O)c1,nt,i,i,i,96
CC(C)(C)C(=O)O/N=C(\N)Cc1ccc(-c2csnn2)cc1,i,nt,i,i,nt
Cc1ccc(C)c(NS(=O)(=O)c2cc(C(=O)NCC3CCCO3)ccc2C)c1 (stereo unspecified),i,nt,i,i,nt
CC(NC(=O)C(c1ccccc1)c1ccccc1)C(=O)O (stereo unspecified),i,i,i,nt,i
CCCC(C(=O)NC1CCCCC1)N(Cc1ccco1)C(=O)CNS(=O)(=O)c1ccccc1 (stereo unspecified),i,i,i,i,63
Cc1occc1-c1nnc(SCC(=O)O)n1-c1ccccc1,i,nt,i,i,nt
Cc1ccc(C(c2nnnn2C2CCCCC2)N(C)C2CCCCC2)cc1 (stereo unspecified),i,i,i,i,72
Cc1ccc(NC(=O)COC(=O)c2ccccc2Cl)cc1S(=O)(=O)N(C)C,i,i,i,i,i
COc1ccc(/C=N/Nc2ncnc(Cl)c2N)cc1OC,i,i,i,i,i
COc1cc(CNCCO)cc(Br)c1OCc1cccs1,i,i,i,nt,88
Cc1ccc(-c2csc(NC(=O)c3ccc(C)o3)n2)cc1,i,i,i,i,i
CCCNc1ncnc2c1cnn2C1CCCCO1 (stereo unspecified),i,nt,nt,nt,nt
O=C(CCl)N1N=C(c2cccs2)CC1c1ccco1 (stereo unspecified),i,i,83,i,96
CCN(CC)c1ccc(/C=N/Nc2nc(C)cc(=O)[nH]2)c(O)c1,i,i,i,i,99
CC(C)C(NS(=O)(=O)c1cccs1)C(=O)N1CCC(C(N)=O)CC1 (stereo unspecified),i,nt,nt,nt,nt
COc1cccc(-c2nnc(Nc3nc4c(F)cccc4s3)o2)c1,i,i,i,i,i
COc1ccc(Cn2ccnc2SCC(=O)Nc2ccc(F)cc2F)cc1,i,nt,nt,nt,nt
CN1CCOCCOc2ccccc2OCCOCC1,i,nt,i,nt,nt
COc1ccccc1-n1cnnc1SCc1csc(-c2ccccc2)n1,i,i,nt,i,i
SMILES,MPTP block,Redox H2O2 prof,T cruzi inh,Lipid droplet,Lmaj promast
CN1CCCN(C(=O)c2cc(-c3ccc(Cl)c(Cl)c3Cl)nc3ccccc23)CC1,i,i,i,i,55
CSC1=C(C#N)C(c2ccccc2)C(C(C)=O)=C(C)N1 (stereo unspecified),i,i,i,i,i
CC(CNCC1CCCO1)COc1ccccc1 (stereo unspecified),i,i,i,i,62
O=C(CSc1nnc(-c2cccnc2)n1-c1ccc(SC(F)F)cc1)N1CCCc2ccccc21,i,i,i,i,88
Cc1oc2c(CN3CCCC3)c(O)ccc2c(=O)c1-c1ccccc1,i,i,i,i,i
Cc1nc2ccc(NC(=O)c3ccc(S(=O)(=O)N(C)C)cc3)cc2s1,i,i,i,i,i
COCc1cc(C)nc(NC2CC(C)(C)NC(C)(C)C2)c1C#N,i,nt,i,i,nt
CCCCn1c(/N=C/c2ccccc2NS(=O)(=O)c2ccc(C)cc2)nc2ccccc21,i,i,nt,i,77
O=C(Nc1nc(-c2ccc(S(=O)(=O)N3CCCC3)cc2)cs1)c1ccco1,i,i,i,i,97
O=C(CSc1ccncc1)Nc1ccc2ccccc2c1,i,i,?,i,91
Cc1ccccc1NS(=O)(=O)c1cc(C(=O)NCCSC2CCCCC2)ccc1C,i,i,i,nt,100
COc1ccccc1CNC(=S)Nc1ccc2nc(N3CCN(C)CC3)cc(C)c2c1,i,i,57,i,100
COc1cc2cc(C(c3nnnn3C3CCCC3)N(C)C3CCCCC3)c(=O)[nH]c2cc1OC (stereo unspecified),i,i,i,i,i
O=[N+]([O-])c1cc(C(F)(F)F)ccc1N1CCN(S(=O)(=O)c2ccc3c(c2)CCCC3)CC1,i,i,i,i,66.5
